Data from ChEMBL document CHEMBL4689842, “EUbOPEN Chemogenomics Library wave 1” (2021).

Test system: Fibroblast
Assay: Multiplex assay against human fibroblast
Assay type: toxicity, cell-based
Outline: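 Compound was added to live cells that had been stained at seeding with Hoechst33342, BioTracker Green Microtubule Cytoskeleton Dye, MitoTracker Red and Annexin V Alexa Fluor 680, and imaging followed on a CQ1 microscope at 37°C and 5% CO2. CellPathfinder machine-learning gating divided cells into Hoechst high-intensity objects or normal cells, normal cells into healthy, pyknosed or fragmented nuclei, and pyknosed cells into mitotic or apoptotic. Tubulin, mitochondrial-mass and membrane-permeability phenotypes are per cents of healthy-nucleus cells.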

[1] = 12 h, 1 µM, compound concentration 1 uM, replicate 1
[2] = 12 h, 1 µM, compound concentration 1 uM, replicate 2
[3] = 12 h, 10 µM, compound concentration 10 uM, replicate 1
[4] = 12 h, 10 µM, compound concentration 10 uM, replicate 2
[5] = 24 h, 1 µM, compound concentration 1 uM, replicate 1
[6] = 24 h, 1 µM, compound concentration 1 uM, replicate 2
[7] = 24 h, 10 µM, compound concentration 10 uM, replicate 1
[8] = 24 h, 10 µM, compound concentration 10 uM, replicate 2
[9] = 48 h, 1 µM, compound concentration 1 uM, replicate 1
[10] = 48 h, 1 µM, compound concentration 1 uM, replicate 2
[11] = 48 h, 10 µM, compound concentration 10 uM, replicate 1
[12] = 48 h, 10 µM, compound concentration 10 uM, replicate 2

SMILES: CC(C)Oc1ccccc1C(=O)Nc1ccccc1C(=O)Nc1cccc(S(=O)(=O)C(F)(F)F)c1
- Population Apoptotic (%) [1]: 75%
- Population Fragmented Nuclei (%) [1]: 23%
- Population Healthy Nuclei (%) [1]: 49%
- Population Hoechst High Intensity Objects (%) [1]: 14%
- Population Membrane Permeable-Phenotype (%) [1]: 16%
- Population Mitochondria Different-Phenotype (%) [1]: 22%
- Population Mitotic Cells (%) [1]: 25%
- Population Normal (%) [1]: 85%
- Population Pyknosed Nuclei (%) [1]: 26%
- Population Tubulin-Different-Phenotype (%) [1]: 62%
- Total Cell Count [1]: 158
- Population Apoptotic (%) [2]: 33%
- Population Fragmented Nuclei (%) [2]: 20%
- Population Healthy Nuclei (%) [2]: 74%
- Population Hoechst High Intensity Objects (%) [2]: 5%
- Population Membrane Permeable-Phenotype (%) [2]: 10%
- Population Mitochondria Different-Phenotype (%) [2]: 45%
- Population Mitotic Cells (%) [2]: 66%
- Population Normal (%) [2]: 94%
- Population Pyknosed Nuclei (%) [2]: 6%
- Population Tubulin-Different-Phenotype (%) [2]: 37%
- Total Cell Count [2]: 62
- Population Apoptotic (%) [3]: 61%
- Population Fragmented Nuclei (%) [3]: 39%
- Population Healthy Nuclei (%) [3]: 34%
- Population Hoechst High Intensity Objects (%) [3]: 11%
- Population Membrane Permeable-Phenotype (%) [3]: 35%
- Population Mitochondria Different-Phenotype (%) [3]: 47%
- Population Mitotic Cells (%) [3]: 38%
- Population Normal (%) [3]: 88%
- Population Pyknosed Nuclei (%) [3]: 25%
- Population Tubulin-Different-Phenotype (%) [3]: 23%
- Total Cell Count [3]: 137
- Population Apoptotic (%) [4]: 90%
- Population Fragmented Nuclei (%) [4]: 17%
- Population Healthy Nuclei (%) [4]: 71%
- Population Hoechst High Intensity Objects (%) [4]: 4%
- Population Membrane Permeable-Phenotype (%) [4]: 97%
- Population Mitochondria Different-Phenotype (%) [4]: 92%
- Population Mitotic Cells (%) [4]: 10%
- Population Normal (%) [4]: 96%
- Population Pyknosed Nuclei (%) [4]: 10%
- Population Tubulin-Different-Phenotype (%) [4]: 100%
- Total Cell Count [4]: 53
- Population Apoptotic (%) [5]: 61%
- Population Fragmented Nuclei (%) [5]: 25%
- Population Healthy Nuclei (%) [5]: 51%
- Population Hoechst High Intensity Objects (%) [5]: 11%
- Population Membrane Permeable-Phenotype (%) [5]: 10%
- Population Mitochondria Different-Phenotype (%) [5]: 22%
- Population Mitotic Cells (%) [5]: 38%
- Population Normal (%) [5]: 88%
- Population Pyknosed Nuclei (%) [5]: 22%
- Population Tubulin-Different-Phenotype (%) [5]: 65%
- Total Cell Count [5]: 168
- Population Apoptotic (%) [6]: 33%
- Population Fragmented Nuclei (%) [6]: 21%
- Population Healthy Nuclei (%) [6]: 66%
- Population Hoechst High Intensity Objects (%) [6]: 7%
- Population Membrane Permeable-Phenotype (%) [6]: 11%
- Population Mitochondria Different-Phenotype (%) [6]: 58%
- Population Mitotic Cells (%) [6]: 66%
- Population Normal (%) [6]: 92%
- Population Pyknosed Nuclei (%) [6]: 11%
- Population Tubulin-Different-Phenotype (%) [6]: 35%
- Total Cell Count [6]: 57
- Population Apoptotic (%) [7]: 79%
- Population Fragmented Nuclei (%) [7]: 40%
- Population Healthy Nuclei (%) [7]: 37%
- Population Hoechst High Intensity Objects (%) [7]: 12%
- Population Membrane Permeable-Phenotype (%) [7]: 21%
- Population Mitochondria Different-Phenotype (%) [7]: 71%
- Population Mitotic Cells (%) [7]: 20%
- Population Normal (%) [7]: 87%
- Population Pyknosed Nuclei (%) [7]: 21%
- Population Tubulin-Different-Phenotype (%) [7]: 23%
- Total Cell Count [7]: 127
- Population Apoptotic (%) [8]: 100%
- Population Fragmented Nuclei (%) [8]: 17%
- Population Healthy Nuclei (%) [8]: 56%
- Population Hoechst High Intensity Objects (%) [8]: 11%
- Population Membrane Permeable-Phenotype (%) [8]: 91%
- Population Mitochondria Different-Phenotype (%) [8]: 94%
- Population Mitotic Cells (%) [8]: 0%
- Population Normal (%) [8]: 88%
- Population Pyknosed Nuclei (%) [8]: 27%
- Population Tubulin-Different-Phenotype (%) [8]: 98%
- Total Cell Count [8]: 55
- Population Apoptotic (%) [9]: 70%
- Population Fragmented Nuclei (%) [9]: 30%
- Population Healthy Nuclei (%) [9]: 57%
- Population Hoechst High Intensity Objects (%) [9]: 14%
- Population Membrane Permeable-Phenotype (%) [9]: 14%
- Population Mitochondria Different-Phenotype (%) [9]: 13%
- Population Mitotic Cells (%) [9]: 29%
- Population Normal (%) [9]: 85%
- Population Pyknosed Nuclei (%) [9]: 12%
- Population Tubulin-Different-Phenotype (%) [9]: 49%
- Total Cell Count [9]: 163
- Population Apoptotic (%) [10]: 60%
- Population Fragmented Nuclei (%) [10]: 29%
- Population Healthy Nuclei (%) [10]: 67%
- Population Hoechst High Intensity Objects (%) [10]: 7%
- Population Membrane Permeable-Phenotype (%) [10]: 4%
- Population Mitochondria Different-Phenotype (%) [10]: 1%
- Population Mitotic Cells (%) [10]: 40%
- Population Normal (%) [10]: 92%
- Population Pyknosed Nuclei (%) [10]: 3%
- Population Tubulin-Different-Phenotype (%) [10]: 55%
- Total Cell Count [10]: 154
- Population Apoptotic (%) [11]: 78%
- Population Fragmented Nuclei (%) [11]: 69%
- Population Healthy Nuclei (%) [11]: 24%
- Population Hoechst High Intensity Objects (%) [11]: 10%
- Population Membrane Permeable-Phenotype (%) [11]: 14%
- Population Mitochondria Different-Phenotype (%) [11]: 46%
- Population Mitotic Cells (%) [11]: 21%
- Population Normal (%) [11]: 89%
- Population Pyknosed Nuclei (%) [11]: 6%
- Population Tubulin-Different-Phenotype (%) [11]: 48%
- Total Cell Count [11]: 232
- Population Apoptotic (%) [12]: 50%
- Population Fragmented Nuclei (%) [12]: 66%
- Population Healthy Nuclei (%) [12]: 29%
- Population Hoechst High Intensity Objects (%) [12]: 9%
- Population Membrane Permeable-Phenotype (%) [12]: 21%
- Population Mitochondria Different-Phenotype (%) [12]: 65%
- Population Mitotic Cells (%) [12]: 50%
- Population Normal (%) [12]: 90%
- Population Pyknosed Nuclei (%) [12]: 3%
- Population Tubulin-Different-Phenotype (%) [12]: 55%
- Total Cell Count [12]: 175
